Laboratory results as given in PMC9977399 (Chemical Science, 2023).

Experiments:
[1] = system: lamin A processing in staurosporine-treated Jurkat T cells; assay: western blot of lamin A processing upon inhibitor treatment; format: cell-based, human; details: inhibitor 5 or 25 μM, 2 h preincubation, staurosporine 5 μM, 4 h
Procedure, shortened: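 Low-passage Jurkat T cells (100000 per 0.5 mL) were pretreated 2 h with inhibitor (5 or 25 μM, 1% DMSO; control 1% DMSO), then given staurosporine 5 μM for 4 or 8 h. Lysates were boiled in SDS/DTT and run on 4–12% Bis-Tris SDS–PAGE, then nitrocellulose, blocked with 2% BSA/TBS-T. Primary antibodies (caspase 3, PARP, caspase 6, lamin A/C; 1:1000, overnight 4 °C) were followed by fluorescent secondaries. Bands were quantified from 700/800 nm scans.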

[2] = molecular target: T1, caspase 6 (Homo sapiens, UniProt P55212); assay: kinetic of AIE substrates; format: biochemical; details: caspases 3 and 6 at 10 nM or 50 nM, ex 312/em 450 nm, 30 min
T1 sequence (P55212 24-179 limits assumed): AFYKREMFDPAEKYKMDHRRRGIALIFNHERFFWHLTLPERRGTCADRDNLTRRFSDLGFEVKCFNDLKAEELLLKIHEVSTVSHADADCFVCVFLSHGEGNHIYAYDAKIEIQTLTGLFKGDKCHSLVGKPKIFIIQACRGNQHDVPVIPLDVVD
T1 sequence (P55212 194-293 limits assumed): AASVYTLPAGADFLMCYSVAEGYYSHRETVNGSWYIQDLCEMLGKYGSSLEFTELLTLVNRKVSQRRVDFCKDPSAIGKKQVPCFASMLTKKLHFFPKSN
Procedure, shortened: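 Recombinant human caspases 3 and 6 were active-site titrated with zVAD-fmk and used at 10 or 50 nM. Buffer: 10% w/v sucrose, 20 mM PIPES, 10 mM NaCl, 1 mM EDTA, 10 mM DTT, pH 7.2–7.4. Enzyme was preincubated 15 min, then added to AIE substrates from DMSO at varied final concentrations, 37 °C. Relative hydrolysis rate came from the linear fluorescence segment. At least three replicates, mean ± SD.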

[3] = molecular target: T1, caspase 6; assay: kobs/I inhibition parameter of AOMK inhibitors; format: biochemical; details: substrate Ac-VEID-ACC 100 μM, 37 °C
Procedure, shortened: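 Recombinant human caspase 6 was active-site titrated with zVAD-fmk and preactivated 15 min at 37 °C in sucrose/PIPES/NaCl/EDTA/DTT buffer, pH 7.2–7.4. Serial inhibitor dilutions with substrate were pre-equilibrated 15 min at 37 °C, then enzyme was added. ACC fluorescence (ex 355/em 460 nm) was read for 30 min from start under pseudo-first-order conditions. Second-order kobs/I: at least three independent runs, mean ± SD.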

[4] = molecular target: T2, caspase 9 (Homo sapiens, UniProt P55211); assay: kobs/I inhibition parameter of AOMK inhibitors; format: biochemical; details: substrate Ac-LEHD-ACC 100 μM, 37 °C
T2 sequence (P55211 1-315 limits assumed): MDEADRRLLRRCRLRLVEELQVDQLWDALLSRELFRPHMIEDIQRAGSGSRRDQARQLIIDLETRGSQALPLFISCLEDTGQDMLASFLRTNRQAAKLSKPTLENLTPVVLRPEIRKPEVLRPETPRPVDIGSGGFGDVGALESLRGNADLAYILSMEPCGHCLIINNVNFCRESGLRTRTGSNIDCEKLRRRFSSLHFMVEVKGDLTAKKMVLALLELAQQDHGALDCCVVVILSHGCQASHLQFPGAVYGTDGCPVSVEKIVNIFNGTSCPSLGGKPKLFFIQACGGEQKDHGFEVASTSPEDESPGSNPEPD
T2 sequence (P55211 331-416 limits assumed): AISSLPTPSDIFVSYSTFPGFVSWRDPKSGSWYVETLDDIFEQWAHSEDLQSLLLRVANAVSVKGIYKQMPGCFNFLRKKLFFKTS
Procedure, shortened: (§1)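 Recombinant human caspases 8, 9 or 10 were active-site titrated with zVAD-fmk and preactivated 15 min at 37 °C. Buffer: sucrose/PIPES/NaCl/EDTA/DTT, pH 7.2–7.4, plus 0.75 M sodium citrate to dimerise. Inhibitor dilutions were mixed with substrate and held 15 min at 37 °C before enzyme addition. Fluorescence (ex 355/em 460 nm) was followed 30 min; pseudo-first-order kobs/I from ≥3 experiments, mean ± SD.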

[5] = molecular target: caspase 8 (Homo sapiens, UniProt Q14790); assay: kobs/I inhibition parameter of AOMK inhibitors; format: biochemical; details: substrate Ac-LEHD-ACC 100 μM, 37 °C
Procedure, shortened: as §1

[6] = molecular target: T3, caspase 10 (Homo sapiens, UniProt Q92851); assay: kobs/I inhibition parameter of AOMK inhibitors; format: biochemical; details: substrate Ac-LEHD-ACC 100 μM, 37 °C
T3 sequence (Q92851 220-415 limits assumed): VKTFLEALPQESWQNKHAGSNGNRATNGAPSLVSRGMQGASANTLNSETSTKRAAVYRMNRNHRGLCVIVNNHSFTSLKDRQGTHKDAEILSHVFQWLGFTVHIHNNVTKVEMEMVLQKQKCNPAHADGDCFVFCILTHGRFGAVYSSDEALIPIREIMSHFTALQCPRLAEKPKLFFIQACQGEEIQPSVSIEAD
T3 sequence (Q92851 416-521 limits assumed): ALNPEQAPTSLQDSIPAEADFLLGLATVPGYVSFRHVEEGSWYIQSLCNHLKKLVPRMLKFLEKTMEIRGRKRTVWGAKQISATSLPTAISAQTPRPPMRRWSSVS
Procedure, shortened: as §1

[7] = system: lamin A processing in staurosporine-treated Jurkat T cells; assay: mass cytometry, anti-lamin A; format: cell-based, human; details: inhibitor 5 or 25 μM, 2 h preincubation, staurosporine 5 μM, 4 h
Procedure, shortened: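 Jurkat T cells (1,000,000 per 0.5 mL) were pretreated 2 h with inhibitor (5 or 25 μM), then given staurosporine 5 μM for 4 h. Cells were fixed in 4% PFA (20 min, 4 °C), Perm-S permeabilised and stained 2 h RT with metal-tagged antibodies (lamin A 142Nd, cleaved PARP 143Nd, caspase 6 159Tb, cleaved caspase 3 172Yb). Ir191/193 DNA stain followed; CyTOF acquisition within 12 h.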

Sequence of caspase 8 (Q14790 217-374 limits assumed): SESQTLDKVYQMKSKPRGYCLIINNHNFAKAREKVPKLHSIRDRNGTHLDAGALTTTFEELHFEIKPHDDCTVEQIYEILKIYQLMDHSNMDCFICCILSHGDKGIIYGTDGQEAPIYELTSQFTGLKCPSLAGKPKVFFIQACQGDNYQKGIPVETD
Sequence of caspase 8 (Q14790 385-479 limits assumed): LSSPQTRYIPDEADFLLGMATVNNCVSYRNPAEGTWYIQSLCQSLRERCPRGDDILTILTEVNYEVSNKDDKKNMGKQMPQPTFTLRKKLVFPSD

Row | selectivity for caspase 6 over caspase 3 (AIE substrate hydrolysis) [2] | potency toward caspase 6 (kobs/I, in words) [3] | inhibition of apical caspase 9 (in words) [4] | inhibition of apical caspase 8 (in words) [5] | inhibition of apical caspase 10 (in words) [6] | Substance | prevention of lamin A cleavage (western blot) [1] | effect on lamin A processing (mass cytometry) [7]
1 | – | – | – | – | – | Ac-EVEID-AOMK | only partially effective in preventing lamin A cleavage | –
2 | very high selectivity over caspase 3 | – | – | – | – | Ac-EVEID-K(T PE )-NH2 [Ac-EVEID-K-TPE] | – | –
3 | – | most potent inhibitors of caspase 6 | – | – | – | Ac-EVEhFD-AOMK | only partially effective in preventing lamin A cleavage | –
4 | – | most potent inhibitors of caspase 6 | poor inhibitor | poor inhibitor | poor inhibitor | Ac-hFVEID-AOMK | largely prevent lamin A | efficiently block lamin A processing
